T cruzi repl = inhibitors of intracellular T. cruzi growth, primary screen, luminescence, NIH3T3 host cells. T. cruzi beta-gal in NIH3T3, 90 h. inhibition, % (test concentration not listed). hit rate 1.4% among 300,000. AID 1885, 2009;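 active means mean inhibition across valid replicates above about 55%, limit read from the data; inconclusive means mean below that limit but half or more replicates reach it; inactive means mean below it, under half of replicates reach it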;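 further: signal also drops with host cell toxicity which is not excluded here; 0% = plate median of DMSO wells and 100% = zero luminescence signal; higher percent means less beta-gal luminescence so fewer parasites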
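System – NIH/3T3 host cells with β-galactosidase reporter T. cruzi · Doses – single 50 nL compound addition per well in DMSO · Reagent – 5000 T. cruzi trypomastigotes/well · Medium – Low-serum DMEM with 2% FBS · Timing – ≥90 h infection period, 3 h prior cell attachment · Evaluation – parasite load inhibition, % · Technique – GalScreen luminescence, 60 min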
WT yeast gro inh = growth inhibition of WT strain, primary screen, mitochondrial fusion inhibitor project, WT and mutant strains, chemical genetic | mitochondrial fusion phenotypic screen | hit rate 2.1% among 190,000 | inhibition, % at 10 µM; in the data active means inhibition above about 58%; tested in S. cerevisiae
SUMO Mot1 rescue = yeast Mot1-301 growth rescue at high temperature, primary screen, SUMOylation pathway inhibitor project, S. cerevisiae, ATP luminescence, 38.5C; S. cerevisiae Mot1-301 growth rescue; percent above DMSO median, 100 means doubled; growth rescue, % at 18.8 µM; hit rate 1% among 320,000;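 active means every valid replicate shows activation above 250% relative to neutral control wells; inactive means the rest, any valid replicate at or below 250%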;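 further: OY570 slx delta 5 strain wells were the positive control but not used for scaling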
Efflux pump mplx = inhibitors of Candida efflux pumps in yeast, primary screen, S. cerevisiae, Nile Red, multiplex; AID 485275, 2010; inhibition, % at 10 µM; hit rate 0.44% among 330,000; S. cerevisiae Candida pump triplex;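 active means plate passing quality check with inhibition over a set limit, or well fluorescence over plate mean plus 4 SD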;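 further: Nile Red retained in pooled yeast measured as flow cytometry median fluorescence; 0% = buffer negative control and 100% = Enniatin B positive control; higher means more Nile Red kept so more efflux inhibition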
CSC inhib = cancer stem cell viability inhibitors, primary screen, luminescence. hit rate 1.1% among 300,000. inhibition, % at 7.5 µM. cancer stem cell-like cells viability; in the data active means inhibition above about 75%; inconclusive means no clear call, values can overlap the other calls; tested in HMLE shEcad cells
Beta apoptosis = inhibitors of cytokine-induced beta cell apoptosis, primary screen, luminescence. hit rate 0.8% among 300,000. protection from apoptosis, % (concentration not given with the values). INS-1E cytokine-induced death, ATP luminescence, 48 h; percent of positive-control rescue, neutral wells zero;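 active means Every replicate reaches about 75%, or at least half do and their mean reaches it too, limit read from the data; inconclusive means At least half of replicates reach the limit but their mean does not; inactive means Under half of replicates reach the limit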;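 further: 0% = cytokine-treated negative control wells and 100% = positive control rescue; higher means more ATP so stronger rescue from cytokine killing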
* = called active by the depositor; i = inactive; ? = inconclusive; . = not tested or not shown. An excerpt weighted towards active compounds, which were near 4.8% of everything screened.

SMILES	T cruzi repl	WT yeast gro inh	SUMO Mot1 rescue	Efflux pump mplx	CSC inhib	Beta apoptosis
CN1/C(=C\C=N\O)C(C)(C)c2ccccc21	-16	-4	1	0	23	-5
CCC(C)(C)c1nnc(NC(=O)CCC2CCCCC2)s1	-17	.	-5	0	-6	-5
CC(=O)N(Cc1ccccc1)c1c(N)nc(N)[nH]c1=O	-25	.	-9	0	-6	-4
C=CCc1ccccc1OCC(=O)N/N=C/c1ccc(OC(C)=O)cc1OC(C)=O	33	-5	-5	0	77*	-21
COC(=O)c1cc(S(=O)(=O)N(C)C2CCCCC2)oc1C	0	.	-7	0	-8	1
Clc1ccc(Cl)c(OCCN2CCCC2)c1	6	.	77	0	-1	.
Cc1ccc(C(C(=O)NC2CCCCC2)N(C(=O)Cc2c[nH]c3ccccc23)c2ccccc2)o1 (configuration not stated)	56*	5	5	0	-10	8
Cc1ccc(Cl)cc1N1CCN(C(=O)CN(c2ccccc2)S(=O)(=O)N(C)C)CC1	17	5	233	0	7	-2
CCOC(=O)/C(C#N)=C\C1=C(N2CCCC2)CC(C)(C)OC1	-12	-21	9	0	-9	-4
O=C(Nc1ccc(Cl)cc1)Nc1ccc(Cl)c(Cl)c1	.	.	15	0	44	113*
Cc1ccc2c(CN3CCN(Cc4ccccc4)CC3)cc(=O)oc2c1	59*	.	4	0	3	-2
CC1=CCC[C@@H]2[C@@](C)(CC/C(C)=C/C(=O)O)[C@H](C)CC[C@@]12C	-10	73*	-17	.	24	-2
O=C(Nc1ccc(S(=O)(=O)N2CCOCC2)cc1)c1ccc([N+](=O)[O-])s1	72*	.	-5	0	63	90*
Nc1ccccc1SSc1ccccc1N	34	.	8	0	-2	2
Clc1ccc(-c2ccc(/C=N/Nc3cc(N4CCOCC4)nc(N4CCOCC4)n3)o2)cc1	54	60*	41	0	93*	7
CC(=O)c1sc(NC(=O)C2(F)C(F)(F)C(F)(F)C(F)(F)C(F)(F)C2(F)F)nc1C	-11	24	-24	0	-11	109*
COC(=O)C1=CN(Cc2ccc(OC)c(OC)c2)C=C(C(=O)OC)C1c1cccc(F)c1	63*	.	-18	0	2	5
FC(F)(F)c1nc2ccccc2n2c(-c3c(Cl)cccc3Cl)nnc12	-10	-10	1	0	5	7
C=C(C(=O)c1ccccc1)C(C)C(=C)C(=O)c1ccccc1	-9	51	63	0	82*	117*
O=c1oc2ccccc2c2c1nnn2CCO	2	-4	28	0	-2	-5
Cc1sc2nc(CSC(C)C(=O)Nc3ccc(Cl)cn3)[nH]c(=O)c2c1C (configuration not stated)	.	.	-16	0	0	-5
CCOC(=O)C1=C(C)NC(C)=C(C(=O)OCC)C1/C=C/c1ccccc1OC	40	-18	3	0	13	-11
O=S(=O)(c1ccc(Cl)cc1)c1snnc1-c1ccccc1	60*	34	307*	0	108*	12
Cc1cc(C)nc(Nc2cccc(Cl)c2)n1	0	.	0	0	-22	-8
CCN(CC)CCN(Cc1cc2cc3c(cc2[nH]c1=O)OCO3)C(=S)NCCOC	-10	.	24	0	12	-3
SMILES	T cruzi repl	WT yeast gro inh	SUMO Mot1 rescue	Efflux pump mplx	CSC inhib	Beta apoptosis
Cc1cccc(OCCCN2CCCCCC2)c1	7	-10	34	0	8	0
COc1ccccc1Nc1nc(NCC2CCCO2)c2ccccc2n1 (configuration not stated)	64*	24	-5	0	12	.
Cc1ccc(N(C)C(=O)c2ccc3c(Cl)c4c(nc3c2)CCC4)cc1C	41	83*	-16	0	.	5
O=C(Nc1ccccc1Cc1ccccc1)c1ccncc1	59*	.	17	0	-1	-1
CCc1ccc2oc(-c3ccc(OC)cc3)cc(=Nc3c(C)n(C)n(-c4ccccc4)c3=O)c2c1	64*	4	3	0	21	11
COc1ccccc1-c1cc(C(F)(F)F)nc(NCc2cccs2)n1	4	65*	-10	0	0	11
Cc1cccc(OCCNc2cc(N3CCN(C)CC3)ccc2[N+](=O)[O-])c1	67*	16	-2	0	80*	2
CN(CC(=O)Nc1ccc(S(=O)(=O)N2CCOCC2)cc1)Cc1ccc(F)cc1	.	.	0	0	.	4
O=[N+]([O-])c1ccc(N=Nc2c(Cl)cc(O)cc2Cl)cc1	35	.	-22	0	110*	122*
Cc1ccc(/C=C/C(=O)NCCc2ccccc2)o1	-22	.	-12	0	75*	-9
CCN(CC)c1ccc(/C=N/NC(=O)c2ccoc2C)c(O)c1	57*	.	-26	0	43	101*
COc1cccc(NC(=O)CSC(N)=O)c1	-5	-16	-7	0	12	-18
O=[N+]([O-])c1cccc(/C=C/c2ccncc2)c1	48	.	-18	0	-3	0
CCOc1ccc(C(=O)NCC(=O)OCCN2C(=O)c3ccccc3C2=O)cc1OCC	.	.	-19	0	4	3
CCOc1ccc(C2C(C(C)=O)=C(O)C(=O)N2CCc2c[nH]c3ccccc23)cc1 (configuration not stated)	12	-15	-19	0	0	-2
CCn1c2ccccc2c2cc(NC(=O)c3cccc([N+](=O)[O-])c3)ccc21	50	.	9	0	88*	15
CCC(C)(C)NC(=O)C(c1cccs1)N(C(=O)c1ccn[nH]1)c1cccc(OC)c1 (configuration not stated)	-6	-4	-23	0	-11	-4
CCCCOc1ccc(CSC2=NCCN2)cc1[N+](=O)[O-]	66*	22	139	0	41	-8
COc1ccc(OC)c(Nc2nc(N)nc(CCl)n2)c1	.	.	1	0	-3	-6
COc1ccc(/C=N/NC(=O)c2nc(-c3ccccc3)n(-c3ccccc3)n2)c(O)c1	17	-15	0	0	.	103*
CCC(O)C1CCN(C(=O)c2cc(COc3ccc(F)cc3F)on2)CC1 (configuration not stated)	9	.	.	0	.	.
CC(C)C(NC(=O)C12CC3CC(CC(C3)C1)C2)C(=O)NC1=NCCS1 (configuration not stated)	13	66*	.	0	-6	0

Screens (PubChem BioAssay)
